Assay results from ChEMBL document CHEMBL5724801, “EUbOPEN Chemogenomics Library - Multiplex” (2024).
Values joined by “and” are separate entries in the source; they are usually repeats but may differ in a detail not shown here. Identical values can stand only once.

System: U2OS
Experiment: Multiplex assay against U2OS
Format: toxicity, cell-based
Details: human
How it was run: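 Hoechst33342, BioTracker Green Microtubule Cytoskeleton Dye, MitoTracker Red and Annexin V Alexa Fluor 680 were added to live cells at seeding, and imaging on a CQ1 microscope at 37°C and 5% CO2 followed compound addition. Gating by CellPathfinder machine learning separated cells into Hoechst high-intensity objects or normal cells, then normal cells into healthy, pyknosed or fragmented nuclei, then pyknosed cells into mitotic or apoptotic. Per cents of healthy-nucleus cells are reported for the tubulin, mitochondrial-mass and membrane-permeability phenotypes.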

[1] = 12 h, 1 µM, compound concentration 1 uM
[2] = 12 h, 10 µM, compound concentration 10 uM
[3] = 24 h, 1 µM, compound concentration 1 uM
[4] = 24 h, 10 µM, compound concentration 10 uM
[5] = 48 h, 1 µM, compound concentration 1 uM
[6] = 48 h, 10 µM, compound concentration 10 uM

CC(C)(c1ccc(O)cc1)c1ccc(O)cc1 [BISPHENOL A]
Population Apoptotic (%) [1]: 38.24% and 39.39% | Population Fragmented Nuclei (%) [1]: 2.9% and 4.3% | Population Healthy Nuclei (%) [1]: 88.13% and 77.96% | Population Hoechst High Intensity Objects (%) [1]: 0% | Population Membrane Permeable-Phenotype (%) [1]: 0.3% and 2.76% | Population Mitochondria Different-Phenotype (%) [1]: 0.3% and 6.21% | Population Mitotic Cells (%) [1]: 61.76% and 60.61% | Population Normal (%) [1]: 100% | Population Pyknosed Nuclei (%) [1]: 8.97% and 17.74% | Population Tubulin-Different-Phenotype (%) [1]: 0.9% and 0.69% | Total Cell Count [1]: 379 and 186 | Population Apoptotic (%) [2]: 50% and 47.62% | Population Fragmented Nuclei (%) [2]: 2.17% and 6.45% | Population Healthy Nuclei (%) [2]: 87.31% and 80% | Population Hoechst High Intensity Objects (%) [2]: 0% | Population Membrane Permeable-Phenotype (%) [2]: 0.71% and 4.03% | Population Mitochondria Different-Phenotype (%) [2]: 0.35% and 6.45% | Population Mitotic Cells (%) [2]: 50% and 52.38% | Population Normal (%) [2]: 100% | Population Pyknosed Nuclei (%) [2]: 10.53% and 13.55% | Population Tubulin-Different-Phenotype (%) [2]: 1.42% and 0% | Total Cell Count [2]: 323 and 155 | Population Apoptotic (%) [3]: 49.02% and 57.14% | Population Fragmented Nuclei (%) [3]: 2% and 2.2% | Population Healthy Nuclei (%) [3]: 87.82% and 85.46% | Population Hoechst High Intensity Objects (%) [3]: 0% | Population Membrane Permeable-Phenotype (%) [3]: 1.59% and 3.61% | Population Mitochondria Different-Phenotype (%) [3]: 0% and 5.67% | Population Mitotic Cells (%) [3]: 50.98% and 42.86% | Population Normal (%) [3]: 100% | Population Pyknosed Nuclei (%) [3]: 10.18% and 12.33% | Population Tubulin-Different-Phenotype (%) [3]: 0.68% and 0% | Total Cell Count [3]: 501 and 227 | Population Apoptotic (%) [4]: 38.3% and 22.58% | Population Fragmented Nuclei (%) [4]: 2.34% and 3.03% | Population Healthy Nuclei (%) [4]: 86.68% and 81.31% | Population Hoechst High Intensity Objects (%) [4]: 0% | Population Membrane Permeable-Phenotype (%) [4]: 0.54% and 5.59% | Population Mitochondria Different-Phenotype (%) [4]: 0.81% and 6.21% | Population Mitotic Cells (%) [4]: 61.7% and 77.42% | Population Normal (%) [4]: 100% | Population Pyknosed Nuclei (%) [4]: 10.98% and 15.66% | Population Tubulin-Different-Phenotype (%) [4]: 0.54% and 0.62% | Total Cell Count [4]: 428 and 198 | Population Apoptotic (%) [5]: 38.64% and 58.54% | Population Fragmented Nuclei (%) [5]: 3.22% and 4.97% | Population Healthy Nuclei (%) [5]: 87.66% and 84.29% | Population Hoechst High Intensity Objects (%) [5]: 0% | Population Membrane Permeable-Phenotype (%) [5]: 0.36% and 2.17% | Population Mitochondria Different-Phenotype (%) [5]: 0.24% and 4.66% | Population Mitotic Cells (%) [5]: 61.36% and 41.46% | Population Normal (%) [5]: 100% | Population Pyknosed Nuclei (%) [5]: 9.13% and 10.73% | Population Tubulin-Different-Phenotype (%) [5]: 0.47% and 0% | Total Cell Count [5]: 964 and 382 | Population Apoptotic (%) [6]: 36.49% and 60% | Population Fragmented Nuclei (%) [6]: 2.4% and 2.31% | Population Healthy Nuclei (%) [6]: 88.73% and 86.13% | Population Hoechst High Intensity Objects (%) [6]: 0% | Population Membrane Permeable-Phenotype (%) [6]: 1.22% and 3.02% | Population Mitochondria Different-Phenotype (%) [6]: 0.27% and 2.68% | Population Mitotic Cells (%) [6]: 63.51% and 40% | Population Normal (%) [6]: 100% | Population Pyknosed Nuclei (%) [6]: 8.87% and 11.56% | Population Tubulin-Different-Phenotype (%) [6]: 0.68% and 1.34% | Total Cell Count [6]: 834 and 346

Cc1cc(C(C#N)c2ccc(Cl)cc2)c(Cl)cc1NC(=O)c1cc(I)cc(I)c1O (centres undefined) [CLOSANTEL]
Population Apoptotic (%) [1]: 40% and 50% | Population Fragmented Nuclei (%) [1]: 1.13% and 2.08% | Population Healthy Nuclei (%) [1]: 90.4% and 86.81% | Population Hoechst High Intensity Objects (%) [1]: 0.19% and 0% | Population Membrane Permeable-Phenotype (%) [1]: 0.62% and 4.8% | Population Mitochondria Different-Phenotype (%) [1]: 0.42% and 3.2% | Population Mitotic Cells (%) [1]: 60% and 50% | Population Normal (%) [1]: 99.81% and 100% | Population Pyknosed Nuclei (%) [1]: 8.47% and 11.11% | Population Tubulin-Different-Phenotype (%) [1]: 1.46% and 0.8% | Population Apoptotic (%) [2]: 37.5% and 50% | Population Fragmented Nuclei (%) [2]: 1.14% and 4.88% | Population Healthy Nuclei (%) [2]: 93.39% and 81.71% | Population Hoechst High Intensity Objects (%) [2]: 0% | Population Membrane Permeable-Phenotype (%) [2]: 0.98% and 2.99% | Population Mitochondria Different-Phenotype (%) [2]: 0.49% and 8.96% | Population Mitotic Cells (%) [2]: 62.5% and 50% | Population Normal (%) [2]: 100% | Population Pyknosed Nuclei (%) [2]: 5.47% and 13.41% | Population Tubulin-Different-Phenotype (%) [2]: 0.73% and 2.24% | Total Cell Count [2]: 439 and 164 | Population Apoptotic (%) [3]: 40% and 43.75% | Population Fragmented Nuclei (%) [3]: 1.65% and 4.19% | Population Healthy Nuclei (%) [3]: 90.1% and 86.23% | Population Hoechst High Intensity Objects (%) [3]: 0% | Population Membrane Permeable-Phenotype (%) [3]: 0.61% and 5.56% | Population Mitochondria Different-Phenotype (%) [3]: 0.46% and 6.25% | Population Mitotic Cells (%) [3]: 60% and 56.25% | Population Normal (%) [3]: 100% | Population Pyknosed Nuclei (%) [3]: 8.25% and 9.58% | Population Tubulin-Different-Phenotype (%) [3]: 0.46% and 1.39% | Population Apoptotic (%) [4]: 33.33% and 40% | Population Fragmented Nuclei (%) [4]: 1.76% and 4.91% | Population Healthy Nuclei (%) [4]: 88.75% and 83.93% | Population Hoechst High Intensity Objects (%) [4]: 0% | Population Membrane Permeable-Phenotype (%) [4]: 0% and 2.66% | Population Mitochondria Different-Phenotype (%) [4]: 0% and 4.26% | Population Mitotic Cells (%) [4]: 66.67% and 60% | Population Normal (%) [4]: 100% | Population Pyknosed Nuclei (%) [4]: 9.49% and 11.16% | Population Tubulin-Different-Phenotype (%) [4]: 0.4% and 1.06% | Total Cell Count [4]: 569 and 224 | Population Apoptotic (%) [5]: 45.67% and 45.95% | Population Fragmented Nuclei (%) [5]: 3.15% and 4.35% | Population Healthy Nuclei (%) [5]: 87.31% and 83.28% | Population Hoechst High Intensity Objects (%) [5]: 0% | Population Membrane Permeable-Phenotype (%) [5]: 0.6% and 2.01% | Population Mitochondria Different-Phenotype (%) [5]: 0% and 6.02% | Population Mitotic Cells (%) [5]: 54.33% and 54.05% | Population Normal (%) [5]: 100% | Population Pyknosed Nuclei (%) [5]: 9.53% and 12.37% | Population Tubulin-Different-Phenotype (%) [5]: 0.77% and 0% | Population Apoptotic (%) [6]: 36.05% and 34.09% | Population Fragmented Nuclei (%) [6]: 2.74% and 3.02% | Population Healthy Nuclei (%) [6]: 89.14% and 85.93% | Population Hoechst High Intensity Objects (%) [6]: 0.09% and 0% | Population Membrane Permeable-Phenotype (%) [6]: 0.42% and 1.17% | Population Mitochondria Different-Phenotype (%) [6]: 0.11% and 4.97% | Population Mitotic Cells (%) [6]: 63.95% and 65.91% | Population Normal (%) [6]: 99.91% and 100% | Population Pyknosed Nuclei (%) [6]: 8.12% and 11.06% | Population Tubulin-Different-Phenotype (%) [6]: 0.32% and 0.88% | Total Cell Count [6]: 1060 and 398
